35 compounds from ChEMBL document CHEMBL1795261, “HIF-1α inhibitors: synthesis and biological evaluation of novel moracin O and P analogues” (Eur J Med Chem, 2011) can be followed below.

Calls of active or inactive are those of the source. The calls are words filed in the database; no cut-off is given here. Some results are limits rather than exact numbers.

Assay [1] deals with T1, Hypoxia-inducible factor 1-alpha (Homo sapiens, UniProt Q16665). Description: Inhibition of hypoxia-induced HIF1alpha activation in human Hep3B cells after 16 hrs by HRE-luciferase reporter assay. It counts as cell-based. The note with it: hep 3b2. (In general: In a reporter assay the amount or activity of a reporter protein is the signal.)
Target sequence in this assay (Q16665 whole entry): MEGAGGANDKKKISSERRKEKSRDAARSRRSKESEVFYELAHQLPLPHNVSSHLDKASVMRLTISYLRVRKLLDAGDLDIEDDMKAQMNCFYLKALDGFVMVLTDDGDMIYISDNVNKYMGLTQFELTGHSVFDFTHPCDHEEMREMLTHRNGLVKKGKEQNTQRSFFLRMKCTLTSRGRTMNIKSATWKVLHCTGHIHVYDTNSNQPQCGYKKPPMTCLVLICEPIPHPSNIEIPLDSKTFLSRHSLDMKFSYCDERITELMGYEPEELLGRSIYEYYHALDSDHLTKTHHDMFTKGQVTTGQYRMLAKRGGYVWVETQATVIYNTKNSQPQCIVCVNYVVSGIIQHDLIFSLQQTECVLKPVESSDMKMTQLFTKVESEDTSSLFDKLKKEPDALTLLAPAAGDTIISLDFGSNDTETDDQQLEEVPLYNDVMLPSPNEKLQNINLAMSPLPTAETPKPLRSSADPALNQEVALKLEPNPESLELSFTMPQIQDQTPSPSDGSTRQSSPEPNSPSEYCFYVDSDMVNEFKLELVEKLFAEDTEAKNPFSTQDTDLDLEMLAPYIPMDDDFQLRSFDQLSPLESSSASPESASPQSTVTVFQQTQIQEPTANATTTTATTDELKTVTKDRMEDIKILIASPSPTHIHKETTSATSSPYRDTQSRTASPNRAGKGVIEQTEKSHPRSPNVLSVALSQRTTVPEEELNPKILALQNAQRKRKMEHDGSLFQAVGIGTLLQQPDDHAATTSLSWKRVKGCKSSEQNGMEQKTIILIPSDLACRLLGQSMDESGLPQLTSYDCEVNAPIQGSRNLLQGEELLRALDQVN
Assay [2] in a line: Cytotoxicity against human Hep3B cells after 24 hrs by MTT assay. Format: cell-based, Hep 3B2. In general terms: Tetrazolium dyes change colour on reduction, which living cells bring about.
Assay [3] concerns the target T1, Hypoxia-inducible factor 1-alpha. Kind of assay: Inhibition of hypoxia-induced HIF1alpha protein accumulation in nucleus of human Hep3B cells after 12 hrs by Western blot analysis. It counts as functional, cell-based. The note with it: Hep 3B2. A digest of the protocol:
(§1)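 Hep3B cells were kept under normoxia or hypoxia for 12 h with or without compound. HIF-1α in nuclear extracts was detected by western blot, with the same blot reprobed for topoisomerase-I as loading control. Bands were quantified by image scanning in arbitrary units.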
(A western blot detects proteins with antibodies after separation by electrophoresis.)
Target sequence in this assay (Q16665 whole entry, looked up): as the sequence (Q16665 whole entry) above

Assay [4] shares this target. Kind of assay: Inhibition of HIF1alpha-mediated VEGF production in human Hep3B cells under hypoxic condition after 17.5 hrs by ELISA. To be noted: Hep 3B2. It counts as cell-based. A digest of the protocol: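 Hep3B cells were held under normoxia or hypoxia for 17.5 h with or without compound. Secreted VEGF was then measured by ELISA in the culture supernatant.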
Target sequence in this assay (Q16665 whole entry, looked up): as the sequence (Q16665 whole entry) above
For assay [5] the target is unchanged. Description: Inhibition of hypoxia-induced HIF1alpha protein accumulation in nucleus of human Hep3B cells after 12 hrs at 10 uM by Western blot analysis. Format: functional, cell-based. The note with it: Hep 3B2. A digest of the protocol: as §1
Target sequence in this assay (Q16665 whole entry, looked up): as the sequence (Q16665 whole entry) above

Regarding `COc1cc(OC)cc(-c2cc3cc4c(cc3o2)OC(C(C)(C)O)C4)c1` (stereo not drawn), the IC50 in assay [1] is 0.01 µM; in assay [2], > 30 µM.

For the compound `CC1(C)Oc2cc(OC(=O)c3ccc(Br)cc3)ccc2CC1O` (stereo not drawn), the concentration for half-maximal inhibition (IC50) in assay [1] is 16.8 µM; in assay [2], > 30 µM.

On to `CC1(C)Oc2cc3oc(-c4cc(O)cc(O)c4)cc3cc2CC1O` (racemic) [(+/-)-MORACIN P], for which the figures for the IC50 in assay [1] and in assay [2] were 10.7 µM and > 30 µM, respectively.

With `CC(C)(O)C1Cc2cc3cc(-c4cc(F)cc(F)c4)oc3cc2O1` (stereo not drawn), the figures for the half-maximal inhibitory concentration (IC50) in assay [1] and in assay [2] were 0.36 µM and > 30 µM, respectively.

For `CC1(C)Oc2cc(OC(=O)c3ccc(OCc4ccccc4)cc3)ccc2CC1O` (stereo not drawn), the IC50 is 12.9 µM in assay [1] and > 30 µM in assay [2].

For the compound `CC1(C)Oc2cc(OC(=O)c3ccc(-c4ccc(F)cc4F)cc3)ccc2CC1O` (stereo not drawn), the IC50 is 17.6 µM in assay [1] and > 30 µM in assay [2].

On to `CC(C)(O)C1Cc2ccc(OC(=O)c3ccc(Br)cc3)cc2O1` (stereo not drawn), for which the IC50 in assay [1] and in assay [2] was > 30 µM each time.

With `Cn1cncc1-c1cc2cc3c(cc2o1)OC(C(C)(C)O)C3` (stereo not drawn), the IC50 is > 0.03 µM in assay [1] and > 30 µM in assay [2].

For the compound `CC(C)(O)C1Cc2ccc(OC(=O)c3cc(O)cc(O)c3)cc2O1` (stereo not drawn), the concentration for half-maximal inhibition (IC50) in assay [1] and in assay [2] was > 30 µM each time.

Regarding `CC(C)(O)C1Cc2cc3cc(-c4cc(O)cc(O)c4)oc3cc2O1` (racemic) [MORACIN O], the IC50 in assay [1] is 0.00676 µM; in assay [2], > 30 µM.

On to `CC1(C)Oc2cc(OC(=O)c3ccc(OCc4ccccc4)c(OCc4ccccc4)c3)ccc2CC1O` (stereo not drawn), for which the IC50 is 7.3 µM in assay [1] and > 30 µM in assay [2].

Turning to `CC(C)(O)C1Cc2cc3cc(-c4ccc(O)cc4)oc3cc2O1` (stereo not drawn), the results for the IC50 in assay [1] and in assay [2] were 0.0042 µM and > 30 µM, respectively. For the same compound, the inhibition entry in assay [3] and in assay [4] was “Dose-dependent effect” throughout.

With `CC1(C)Oc2cc(OC(=O)c3ccc(-c4cccc([N+](=O)[O-])c4)cc3)ccc2CC1O` (stereo not drawn), the IC50 was 17.5 µM in assay [1] and > 30 µM in assay [2].

Regarding `CC(C)(O)C1Cc2cc3cc(-c4ccncc4)oc3cc2O1` (stereo not drawn), the figures for the half-inhibitory concentration (IC50) in assay [1] and in assay [2] were 1.1 µM and > 30 µM, respectively.

As to `CC1(C)Oc2cc(OC(=O)c3ccc(-c4cccc(C#N)c4)cc3)ccc2CC1O` (stereo not drawn), the IC50 in assay [1] and in assay [2] was > 30 µM throughout.

On to `CC1(C)Oc2cc(OC(=O)c3cc(OCc4ccccc4)cc(OCc4ccccc4)c3)ccc2CC1O` (stereo not drawn), for which the values for the IC50 in assay [1] and in assay [2] were 2.6 µM and > 30 µM, respectively.

As to `COc1cccc(-c2cc3cc4c(cc3o2)OC(C(C)(C)O)C4)c1` (stereo not drawn), the IC50 was 0.007 µM in assay [1] and > 30 µM in assay [2].

In the case of `Cc1ccc(-c2cc3cc4c(cc3o2)OC(C(C)(C)O)C4)cc1` (stereo not drawn), the IC50 in assay [1] was 0.31 µM; in assay [2] it was > 30 µM.

On to `CC(C)(O)[C@H]1Cc2cc3cc(-c4cc(O)cc(O)c4)oc3cc2O1`, for which, in assay [1], the midpoint of inhibition, the IC50, lay at 0.00676 µM. Further, in assay [3], the inhibition result is “Dose-dependent effect”.

Consider `CC(C)(O)C1Cc2cc3cc(-c4cccc(O)c4)oc3cc2O1` (stereo not drawn), for which the figures for the IC50 in assay [1] and in assay [2] were 0.046 µM and > 30 µM, respectively.

Turning to `CC(C)(O)C1Cc2cc3cc(-c4ccccc4)oc3cc2O1` (stereo not drawn), the IC50 in assay [1] was 0.054 µM; in assay [2], > 30 µM.

In assay [1], `CC1(C)Oc2cc3oc(-c4cc(O)cc(O)c4)cc3cc2C[C@H]1O` [MORACIN P] had an IC50 of 0.0107 µM.

For `COc1cccc(-c2ccc(C(=O)Oc3ccc4c(c3)OC(C(C)(C)O)C4)cc2)c1` (stereo not drawn), the IC50 in assay [1] and in assay [2] was > 30 µM in each case.

On to `CC(C)(O)C1Cc2ccc(OC(=O)c3ccc(-c4cccc([N+](=O)[O-])c4)cc3)cc2O1` (stereo not drawn), for which the IC50 in assay [1] and in assay [2] was > 30 µM in each case.

Turning to `CC1(C)Oc2cc(OC(=O)c3ccc(O)c(O)c3)ccc2CC1O` (stereo not drawn), the 50% inhibitory concentration (IC50) in assay [1] and in assay [2] was > 30 µM throughout.

`COc1cccc(-c2ccc(C(=O)Oc3ccc4c(c3)OC(C)(C)C(O)C4)cc2)c1` (stereo not drawn): the IC50 is 17.2 µM in assay [1] and > 30 µM in assay [2].

Consider `CCOC(=O)COc1ccc(-c2cc3cc4c(cc3o2)OC(C(C)(C)O)C4)cc1` (stereo not drawn), for which the half-maximal inhibitory concentration (IC50) is 0.054 µM in assay [1] and > 30 µM in assay [2].

Take `COc1ccc(-c2cc3cc4c(cc3o2)OC(C(C)(C)O)C4)cc1` (stereo not drawn): the IC50 in assay [1] is 0.11 µM; in assay [2] it was > 30 µM.

Turning to `CC1(C)Oc2cc(OC(=O)c3cc(O)cc(O)c3)ccc2CC1O` (stereo not drawn), the IC50 in assay [1] and in assay [2] was > 30 µM in each case.

For `CC1(C)Oc2cc(OC(=O)c3cccc(OCc4ccccc4)c3)ccc2CC1O` (stereo not drawn), the IC50 in assay [1] is 5.3 µM; in assay [2] it was > 30 µM.

As to `CC(C)(O)[C@H]1Cc2cc3cc(-c4ccc(O)cc4)oc3cc2O1`, the IC50 in assay [1] was 0.001 µM; in assay [2], > 30 µM. For the same compound, in assay [3], the inhibition result was “Dose-dependent effect”. The inhibition result in assay [5] is “Active”.

With `COc1ccccc1-c1cc2cc3c(cc2o1)OC(C(C)(C)O)C3` (stereo not drawn), the IC50 in assay [1] was 0.58 µM; in assay [2], > 30 µM.

On to `CC(C)(O)C1Cc2ccc(OC(=O)c3cc(OCc4ccccc4)cc(OCc4ccccc4)c3)cc2O1` (stereo not drawn), for which the IC50 in assay [1] is 26.2 µM; in assay [2], > 30 µM.

As for `CC1(C)Oc2cc(OC(=O)c3ccc(O)cc3)ccc2CC1O` (stereo not drawn), the IC50 in assay [1] and in assay [2] was > 30 µM each time.

In the case of `CC(C)(O)C1Cc2cc3cc(-c4ccc(OCc5ccccc5)cc4)oc3cc2O1` (stereo not drawn), the IC50 was 0.49 µM in assay [1] and > 30 µM in assay [2].

What is called IC50 is the midpoint of a concentration-inhibition curve.
